High-throughput results as filed in PubChem BioAssay.
Shown are actives, neighbours in structure and some others; about 11% of the full set was active somewhere.
M1 agonist: M1 muscarinic receptor agonism | CHO-M1 cells, Fluo-4 calcium fluorescence, agonist mode; active compounds read high | B-score at 10 µM | hit rate 3% among 64,000 | AID 626;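 active = fluorescence rise, raw or as B-score row- and column-corrected plate score, outside the 99.7% band of its plate's samples, either direction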
RORA act: RORA (human) activation. P35398. CHO-K1 Gal4-RORA LBD luciferase reporter, luminescence; percent increase over mock-subtracted basal signal. activation, % at 10 µM. hit rate 1.5% among 65,000. AID 560;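 active = activation above the mean of all tested compounds plus 3 SD, cut at about 49% in these data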;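 note: 0% = DMSO-treated RORA cells and 100% = added signal equal to DMSO minus mock-transfected cells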
D1 mod: allosterically modulates the human D1 dopamine receptor. HEK293 D1, CRE-luciferase, dopamine EC30 potentiation; actives deviate in either direction. B-score at 10 µM. P21728. hit rate 5.9% among 58,000;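 active = luminescence count or its row- and column-corrected plate score outside the 99.7% band of the plate's sample wells, on either side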
mHtt clearance: compounds clearing mutant huntingtin protein; HeLa Exon1htt(103Q)mCFP, aggregate imaging; zero = plate's median compound well; inhibition, % at 1.5 µM; hit rate 0.42% among 47,000;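 active = inhibition of aggregate fluorescence above about 70%, also judged a hit by eye on the cell image, limit read from the data, passing the limit was not always enough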;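 note: cells exposed to compound for three days before fixation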
SF1 activator: SF-1 (human) activation | CHO-K1 Gal4-SF-1 LBD luciferase reporter; % increase over DMSO SF-1-specific signal | hit rate 1.9% among 65,000 | activation, % at 10 µM;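 active = activation above the mean activation of all tested compounds plus 3 SD, cut at about 50% in these data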
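Assay system: CHO-K1 cells co-transfected with Gal4 DBD–human SF-1 LBD, 5xGal4 luciferase reporter / Input: 4,000 cells per well / Incubation: 20 h compound exposure at 37 °C after 1 h cell settling / Detection: SteadyLite luciferase luminescence / Control set: DMSO negative control and −SF1 background wells / Replication: one test per compound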
M1 antagonist: blocks the rat M1 muscarinic receptor response to acetylcholine; P08482; CHO-M1 cells, Fluo-4 calcium, ACh EC80 antagonist mode; active compounds read low; B-score at 10 µM; hit rate 3.4% among 64,000; AID 628;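 active = calcium fluorescence response, raw or row-and-column corrected B-score, differing from the plate sample mean either way at a set confidence level, mostly lower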
Target sequence (P08482 whole entry, looked up): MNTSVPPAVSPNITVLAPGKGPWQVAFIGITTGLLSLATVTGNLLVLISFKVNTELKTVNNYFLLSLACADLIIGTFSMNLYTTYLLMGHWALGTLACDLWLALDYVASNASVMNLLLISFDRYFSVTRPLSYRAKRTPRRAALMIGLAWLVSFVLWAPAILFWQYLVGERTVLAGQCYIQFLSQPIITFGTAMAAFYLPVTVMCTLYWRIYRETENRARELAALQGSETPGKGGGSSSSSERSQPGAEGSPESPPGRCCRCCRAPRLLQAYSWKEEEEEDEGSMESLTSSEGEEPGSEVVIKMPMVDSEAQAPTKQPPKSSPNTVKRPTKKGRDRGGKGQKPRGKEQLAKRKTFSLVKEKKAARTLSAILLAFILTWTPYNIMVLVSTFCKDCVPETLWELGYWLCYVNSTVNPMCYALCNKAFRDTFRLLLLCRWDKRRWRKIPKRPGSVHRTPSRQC
D1 mod confirm: confirmation of human D1 dopamine receptor allosteric modulators; shares compounds with D1 mod; HEK293 D1 CRE-luciferase, dopamine EC30 potentiation; active compounds read high; luminescence at 10 µM; hit rate 88% among 2,200; AID 642;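 active = luminescence in either of two replicates above the same-plate mean plus 3 SD of the low-dose dopamine control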
D1 ag no DA: secondary test of D1 modulators: activity without dopamine | shares compounds with D1 mod | luminescence at 10 µM | hit rate 0.8% among 1,900 | HEK293 D1 CRE-luciferase, luminescence, no dopamine; active compounds read high; in the data active = luminescence above about 3900
Isoprot counter: isoproterenol response counter-screen activity for D1 modulators; calls only at 10 µM; hit rate 63% among 2,200; shares compounds with D1 mod; HEK293 D1 CRE-luciferase, isoproterenol EC30 counter-screen; AID 647;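 active = luminescence in either replicate above plate mean of wells with a partly effective reference agonist dose plus 3 SD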;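 note: isoproterenol raises cAMP through native beta-adrenoceptor Gs so signal bypasses D1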
An asterisk follows results filed as active; i = inactive; . = no result given; + = active, no number.

SMILES	M1 agonist	RORA act	D1 mod	mHtt clearance	SF1 activator	M1 antagonist	D1 mod confirm	D1 ag no DA	Isoprot counter
c1cncc(-c2nnc3n2N=C(c2cccs2)CS3)c1	0.0189	-8.5	4.13*	.	-19.1	-1.31	15800*	1740	+
CCCN1C2=NS(=O)(=O)CCN2c2ccccc21	-0.505	-10.5	8.41*	0.1	4.1	-0.0376	20272*	2056	+
Cc1cc(C)nc(Sc2ccc3nnc(C(F)(F)C(F)(F)C(F)(F)F)n3n2)n1	-0.21	-9.1	-0.00669	.	-3.9	0.115	.	.	.
CCCn1nc(NS(C)(=O)=O)c2cc3cccc(C)c3nc21	-0.4	-3.2	16.3*	-8.7	-5.0	0.395	16772*	1876	+
c1ccc(CCCNc2ncnc3nc[nH]c23)cc1	1.73	-10.9	-0.705	.	-1.3	-0.45	.	.	.
O=C(CCCN1C(=O)c2cccnc2C1=O)N1CC(=O)N(CCc2ccccc2)C(=O)C1	4.24	7.5	0.508	.	-17.4	1.03	.	.	.
COc1ccc(-c2nnc3sc(C(C)N4C(=O)c5ccccc5C4=O)nn23)cc1 (configuration not stated)	0.993	-15.9	9.32*	-0.3	-4.1	-0.0323	10292*	1588	+
c1cn(CC2(Cn3ccnc3)COC2)cn1	-0.0497	-9.6	0.0428	-77.9	7.5	0.002	.	.	.
Cc1cc(=O)oc2c1ccc1oc(/C(=N/O)c3ccccc3)c(C)c12	-0.608	13.2	5.19*	5.3	-2.5	-0.107	7656*	1496	+
O=C(Nc1ccc(F)cc1)N1CCN(c2nc3ccccc3s2)CC1	-0.14	2.8	0.263	-9.7	-25.2	-0.226	.	.	.
COC(=O)Cn1ncn2c(cc3oc(C)cc32)c1=O	0.624	33.5	-0.041	.	30.2	-0.0214	.	.	.
Cc1cc2c(c(=O)o1)C(Cc1ccccc1)C(C#N)=C(N)O2 (configuration not stated)	0.0346	3.8	0.124	.	-5.2	0.394	.	.	.
COC(=O)c1ccc(CSc2ncnc3c2oc2ccccc23)o1	0.563	-8.4	-0.523	14.5	-2.5	-0.0766	.	.	.
CCOC(=O)c1c(C)nc2sccn12	-0.317	-16.8	2.61*	.	4.5	0	12992*	1936	i
C=C(C)Cn1c(SCC#N)nc2ccccc2c1=O	-0.0335	-1.4	15.5*	-55.6	-5.9	-1	15044*	1640	+
O=C(CCc1nc2ccccc2[nH]1)NCc1ccc2c(c1)OCO2	-1.13	-8.0	-0.0043	.	28.9	-0.614	.	.	.
CCc1c(C)nc(SCC(=O)N2CCc3ccccc32)[nH]c1=O	-0.309	17.1	-1.16	-52.7	15.0	-0.68	.	.	.
Cc1ccnc(NS(=O)(=O)c2ccc(NS(=O)(=O)Cc3ccccc3)cc2)n1	-1.14	-15.9	-1.45	28.6	6.5	0.935	.	.	.
CCCCNC(=S)Nc1ccccc1F	.	.	.	-14.3	.	.	.	.	.
Cn1cccc1Cc1nnc(SCC(=O)NC2CCCCC2)n1CCc1ccccc1	0.37	-7.6	1.46*	.	-5.9	0.39	5188	1520	i
COc1ccc(C2=NOC(C(=O)Nc3cc(Br)ccc3O)C2)cc1OC (configuration not stated)	-1.35	-13.2	38*	.	-12.4	1.64	25996*	1720	+
Cc1cc(C)c(O)c(-c2cc(C(=O)Nc3ccc(S(=O)(=O)N4CCOCC4)cc3)[nH]n2)c1	-0.617	-21.8	0.782	21.6	-27.1	-0.0196	.	.	.
Cc1cccc(Cn2cnc3c(nnn3Cc3ccc(F)cc3)c2=O)c1	-0.0284	14.5	1.51	.	6.1	-0.353	.	.	.
Cc1nnc(SCc2cn3ccsc3n2)n(N)c1=O	-0.0169	-1.3	-0.722	.	3.7	0.16	.	.	.
CCCCCn1c(SC(C)C(C)=O)nc2c1c(=O)[nH]c(=O)n2C (configuration not stated)	-0.0225	8.4	8*	.	7.1	1	20968*	1796	+
SMILES	M1 agonist	RORA act	D1 mod	mHtt clearance	SF1 activator	M1 antagonist	D1 mod confirm	D1 ag no DA	Isoprot counter
CCn1c(=O)cc(C(=O)OC)sc1=Nc1ccc(F)c(F)c1	0.429	24.4	11.2*	i	-26.0	-1.08	23240*	1624	+
CCOC(=O)C(Sc1nnc2c3ccccc3n(CC)c2n1)C(=O)OCC	0.0521	-6.3	5.15*	.	6.3	-0.435	11136*	1560	+
O=C(Nc1ccccn1)C1CCN(S(=O)(=O)c2cccs2)CC1	-1.6	3.9	-0.312	.	-5.1	-0.465	.	.	.
c1coc(CNc2nc(-c3ccncc3)cs2)c1	-0.914	48.3	3.57*	-69.0	33.3	-0.0854	8460*	1716	+
COc1ccc(OC)c(C2=NOC(C(=O)Nc3cccc(C(C)=O)c3)C2)c1 (configuration not stated)	-1.18	-8.1	3.71*	-60.7	-8.3	-0.00281	9256*	1624	i
Brc1ccccc1OCCCCCN1CCCC1	.	.	.	-0.2	.	.	.	.	.
CCOC(=O)c1c(C)nc2c3ccccc3ccn12	0	26.4	5.3*	-44.0	75.5*	-0.309	19468*	1592	+
O=C1CC(c2ccc3c(c2)OCO3)c2cc3c(cc2N1)OCCO3 (configuration not stated)	0.876	-10.4	11.1*	-15.4	-15.0	-1.24	11940*	1824	+
FC(F)(F)C(F)(F)C(F)(F)c1nnc2ccc(N3CCOCC3)nn12	1.02	-1.3	10.5*	.	-7.8	0.816	18088*	1648	+
CCOC(=O)Cc1nnc(NC(=O)CSc2nnc3c4ccccc4n(C(C)C)c3n2)s1	-1.72	-4.9	7.5*	.	2.1	0.307	11008*	1700	+
O=C(CSc1nnc2c3c4c(sc3ncn12)CCCC4)NCc1ccco1	-0.143	-4.9	0.78	44.9	-14.4	0.301	.	.	.
CCC(C)NC(=O)c1ccc(CS(=O)(=O)Cc2ccc(Cl)cc2)o1 (configuration not stated)	.	.	.	33.3	.	.	.	.	.
O=C(Nc1ccccc1)N1CCC(c2nc(-c3ccc(S(=O)(=O)N4CCOCC4)cc3)no2)CC1	-0.647	-12.4	-0.661	.	3.6	0.0256	.	.	.
Cc1occc1C(=O)Nc1cc(C(F)(F)F)ccc1Cl	.	-19.5	0.767	.	-11.4	.	.	.	.
CCCCn1c(N)c(N(CCOC)C(=O)CSc2nc3ccc(C)cc3[nH]2)c(=O)[nH]c1=O	-0.12	-1.3	.	.	3.8	-0.279	.	.	.
Cc1cc(C)n(-c2nc3c(c(=O)[nH]c(=O)n3C)n2C)n1	-0.194	10.6	1.77*	.	-3.1	0.584	5180	1016	i
C=CCOc1cccc(C2/C(=C(/O)c3ccccc3)C(=O)C(=O)N2CCCN2CCOCC2)c1 (configuration not stated)	0.376	-3.9	-0.328	.	-5.8	0.184	.	.	.
